From ChEMBL document CHEMBL1130012 (J Med Chem, 1997)
pKi: −log10 of the molar value.

Tests used:
[1] = molecular target: T1, Muscarinic acetylcholine receptor M2 (Rattus norvegicus, UniProt P10980); assay: Binding affinity towards rat Muscarinic acetylcholine receptor M2 was determined
T1 sequence (P10980 whole entry): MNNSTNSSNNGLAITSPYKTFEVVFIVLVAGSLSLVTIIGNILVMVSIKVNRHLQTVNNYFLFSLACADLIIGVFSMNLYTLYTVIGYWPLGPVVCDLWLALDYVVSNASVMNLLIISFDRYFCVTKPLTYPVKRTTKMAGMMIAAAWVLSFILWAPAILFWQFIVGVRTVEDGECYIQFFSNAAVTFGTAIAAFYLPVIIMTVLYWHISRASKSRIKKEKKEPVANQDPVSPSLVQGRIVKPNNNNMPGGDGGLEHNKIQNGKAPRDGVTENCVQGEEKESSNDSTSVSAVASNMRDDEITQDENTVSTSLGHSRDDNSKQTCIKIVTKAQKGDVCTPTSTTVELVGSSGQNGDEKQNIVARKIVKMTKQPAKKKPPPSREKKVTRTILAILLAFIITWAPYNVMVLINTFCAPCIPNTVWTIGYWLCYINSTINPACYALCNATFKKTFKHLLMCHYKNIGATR

[2] = molecular target: T2, Muscarinic acetylcholine receptor M1 (Rattus norvegicus, UniProt P08482); assay: Binding affinity towards rat Muscarinic acetylcholine receptor M1 was determined
T2 sequence (P08482 whole entry): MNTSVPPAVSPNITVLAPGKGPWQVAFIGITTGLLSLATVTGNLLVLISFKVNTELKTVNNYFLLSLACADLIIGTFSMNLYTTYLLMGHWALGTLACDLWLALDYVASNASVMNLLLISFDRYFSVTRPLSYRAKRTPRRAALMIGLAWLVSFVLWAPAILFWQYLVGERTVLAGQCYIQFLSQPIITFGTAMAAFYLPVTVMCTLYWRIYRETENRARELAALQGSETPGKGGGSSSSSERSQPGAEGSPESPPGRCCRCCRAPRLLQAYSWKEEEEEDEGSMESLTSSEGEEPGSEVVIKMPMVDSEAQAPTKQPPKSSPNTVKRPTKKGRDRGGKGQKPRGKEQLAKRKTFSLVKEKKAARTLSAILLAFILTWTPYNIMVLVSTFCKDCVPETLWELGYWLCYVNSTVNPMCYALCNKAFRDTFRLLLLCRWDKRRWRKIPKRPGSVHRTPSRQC

[3] = molecular target: Muscarinic acetylcholine receptor M3 (Rattus norvegicus) (UniProt P08483); assay: Binding affinity towards Muscarinic acetylcholine receptor M3 was determined in rat pancreas
Chain of Muscarinic acetylcholine receptor M3 (Rattus norvegicus) (P08483 whole entry, looked up): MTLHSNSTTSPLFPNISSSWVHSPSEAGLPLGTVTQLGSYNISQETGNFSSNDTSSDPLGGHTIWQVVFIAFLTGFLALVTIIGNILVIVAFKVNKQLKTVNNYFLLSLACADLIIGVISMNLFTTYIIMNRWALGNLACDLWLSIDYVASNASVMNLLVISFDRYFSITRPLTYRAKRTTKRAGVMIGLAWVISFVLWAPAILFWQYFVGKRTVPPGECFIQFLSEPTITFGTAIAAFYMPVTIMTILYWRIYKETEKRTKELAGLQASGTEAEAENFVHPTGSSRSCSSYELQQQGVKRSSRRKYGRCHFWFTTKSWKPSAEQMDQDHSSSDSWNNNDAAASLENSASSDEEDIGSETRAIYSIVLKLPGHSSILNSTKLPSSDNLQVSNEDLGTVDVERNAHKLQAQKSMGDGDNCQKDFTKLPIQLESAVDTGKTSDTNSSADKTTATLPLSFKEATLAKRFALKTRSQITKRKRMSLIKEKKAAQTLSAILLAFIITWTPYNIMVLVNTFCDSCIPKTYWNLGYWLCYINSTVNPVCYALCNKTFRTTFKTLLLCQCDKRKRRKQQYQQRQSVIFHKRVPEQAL

Rattus norvegicus [4] = species: Rattus norvegicus; assay: The Biodistribution of the antagonistic compound in male wistar rats, after 15 minutes of injection in the trachea expressed as (body weight-corrected) uptake value; format: organism-based; details: in vivo, 0.25 h
Rattus norvegicus [5] = assay: The Biodistribution of the antagonistic compound along with pretreated atropine (2.5 mg/kg) in male wistar rats after 15 minutes of injection in the pancreas expressed as (body weight-corrected) uptake value; format: organism-based; details: in vivo, 0.25 h
How it was run: (§1)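 Same protocol, except the pretreatment was saline containing atropine (0.5 mg/0.5 mL; 2.5 mg/kg) given i.v. 1 min before tail-vein injection of the radioligand (1.85-2.78 MBq in 0.4 mL saline) into pentobarbital-anaesthetized (60 mg/kg) male Wistar rats (240 g). Tissues removed at 15 min and counted ex vivo. Uptake is body-weight-corrected DAR = (cpm/g tissue)/(cpm injected/g body weight).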

Rattus norvegicus [6] = assay: The Biodistribution of the antagonistic compound along with pretreated atropine (2.5 mg/kg) in male wistar rats after 15 minutes of injection in the plasma expressed as (body weight-corrected) uptake value; format: organism-based; details: in vivo, 0.25 h; how it was run: as §1
Rattus norvegicus [7] = assay: The Biodistribution of the antagonistic compound along with pretreated atropine (2.5 mg/kg) in male wistar rats after 15 minutes of injection in the red blood cells; Below limit of detection expressed as (body weight-corrected) uptake value; format: organism-based; details: in vivo, 0.25 h; how it was run: as §1
Rattus norvegicus [8] = assay: The Biodistribution of the antagonistic compound along with pretreated atropine (2.5 mg/kg) in male wistar rats after 15 minutes of injection in the spleen; format: organism-based; details: in vivo, 0.25 h; how it was run: as §1
Rattus norvegicus [9] = assay: The Biodistribution of the antagonistic compound along with pretreated atropine (2.5 mg/kg) in male wistar rats after 15 minutes of injection in the submandibular gland expressed as (body weight-corrected) uptake value; format: organism-based; details: in vivo, 0.25 h; how it was run: as §1
Rattus norvegicus [10] = assay: The Biodistribution of the antagonistic compound along with pretreated atropine (2.5 mg/kg) in male wistar rats after 15 minutes of injection in the testes expressed as (body weight-corrected) uptake value; format: organism-based, Testis; details: in vivo, 0.25 h; how it was run: as §1
Rattus norvegicus [11] = assay: The Biodistribution of the antagonistic compound along with pretreated atropine (2.5 mg/kg) in male wistar rats after 15 minutes of injection in the trachea expressed as (body weight-corrected) uptake value; format: organism-based; details: in vivo, 0.25 h; how it was run: as §1
Rattus norvegicus [12] = species: Rattus norvegicus; assay: The Biodistribution of the antagonistic compound in male wistar rats, after 15 minutes of injection in the cerebellum expressed as (body weight-corrected) uptake value; Below limit of detection; format: organism-based; details: in vivo, 0.25 h
Rattus norvegicus [13] = species: Rattus norvegicus; assay: The Biodistribution of the antagonistic compound in male wistar rats, after 15 minutes of injection in the cortex expressed as (body weight-corrected) uptake value; Below limit of detection; format: organism-based; details: in vivo, 0.25 h
Rattus norvegicus [14] = species: Rattus norvegicus; assay: The Biodistribution of the antagonistic compound in male wistar rats, after 15 minutes of injection in the fat expressed as (body weight-corrected) uptake value; format: organism-based, Adipose tissue; details: in vivo, 0.25 h
Rattus norvegicus [15] = species: Rattus norvegicus; assay: The Biodistribution of the antagonistic compound in male wistar rats, after 15 minutes of injection in the heart; format: organism-based; details: in vivo, 0.25 h
Rattus norvegicus [16] = species: Rattus norvegicus; assay: The Biodistribution of the antagonistic compound in male wistar rats, after 15 minutes of injection in the intestine expressed as (body weight-corrected) uptake value; format: organism-based; details: in vivo, 0.25 h
Rattus norvegicus [17] = species: Rattus norvegicus; assay: The Biodistribution of the antagonistic compound in male wistar rats, after 15 minutes of injection in the kidney expressed as (body weight-corrected) uptake value; format: organism-based; details: in vivo, 0.25 h
Rattus norvegicus [18] = species: Rattus norvegicus; assay: The Biodistribution of the antagonistic compound in male wistar rats, after 15 minutes of injection in the lung expressed as (body weight-corrected) uptake value; format: organism-based; details: in vivo, 0.25 h
Rattus norvegicus [19] = species: Rattus norvegicus; assay: The Biodistribution of the antagonistic compound in male wistar rats, after 15 minutes of injection in the muscle expressed as (body weight-corrected) uptake value; format: organism-based, Muscle tissue; details: in vivo, 0.25 h
Rattus norvegicus [20] = species: Rattus norvegicus; assay: The Biodistribution of the antagonistic compound in male wistar rats, after 15 minutes of injection in the pancreas expressed as (body weight-corrected) uptake value; format: organism-based; details: in vivo, 0.25 h
Rattus norvegicus [21] = species: Rattus norvegicus; assay: The Biodistribution of the antagonistic compound in male wistar rats, after 15 minutes of injection in the plasma expressed as (body weight-corrected) uptake value; format: organism-based; details: in vivo, 0.25 h
Rattus norvegicus [22] = assay: The Biodistribution of the antagonistic compound along with pretreated atropine (2.5 mg/kg) in male wistar rats after 15 minutes of injection in the bladder; format: organism-based, Urinary bladder/Urine; details: in vivo, 0.25 h; how it was run: as §1
Rattus norvegicus [23] = assay: The Biodistribution of the antagonistic compound along with pretreated atropine (2.5 mg/kg) in male wistar rats after 15 minutes of injection in the cerebellum; Below limit of detection; format: organism-based; details: in vivo, 0.25 h; how it was run: as §1
Rattus norvegicus [24] = assay: The Biodistribution of the antagonistic compound along with pretreated atropine (2.5 mg/kg) in male wistar rats after 15 minutes of injection in the cortex expressed as (body weight-corrected) uptake value; Below limit of detection; format: organism-based; details: in vivo, 0.25 h; how it was run: as §1
Rattus norvegicus [25] = assay: The Biodistribution of the antagonistic compound along with pretreated atropine (2.5 mg/kg) in male wistar rats after 15 minutes of injection in the fat expressed as (body weight-corrected) uptake value; format: organism-based, Adipose tissue; details: in vivo, 0.25 h; how it was run: as §1
Rattus norvegicus [26] = assay: The Biodistribution of the antagonistic compound along with pretreated atropine (2.5 mg/kg) in male wistar rats after 15 minutes of injection in the heart expressed as (body weight-corrected) uptake value; format: organism-based; details: in vivo, 0.25 h; how it was run: as §1
Rattus norvegicus [27] = species: Rattus norvegicus; assay: Biodistribution of compound in male wistar rats, after 15 minutes of injection in the bladder expressed as (body weight-corrected) uptake value; format: ADME, organism-based, Urinary bladder/Urine; details: in vivo, 0.25 h
Rattus norvegicus [28] = species: Rattus norvegicus; assay: The Biodistribution of the antagonistic compound in male wistar rats, after 15 minutes of injection in the red blood cells expressed as (body weight-corrected) uptake value; Below limit of detection; format: organism-based; details: in vivo, 0.25 h
Rattus norvegicus [29] = species: Rattus norvegicus; assay: The Biodistribution of the antagonistic compound in male wistar rats, after 15 minutes of injection in the stomach expressed as (body weight-corrected) uptake value; format: organism-based; details: in vivo, 0.25 h
Rattus norvegicus [30] = species: Rattus norvegicus; assay: The Biodistribution of the antagonistic compound in male wistar rats, after 15 minutes of injection in the submandibular gland expressed as (body weight-corrected) uptake value; format: organism-based; details: in vivo, 0.25 h
Rattus norvegicus [31] = species: Rattus norvegicus; assay: The Biodistribution of the antagonistic compound in male wistar rats, after 15 minutes of injection in the testes expressed as (body weight-corrected) uptake value; format: organism-based, Testis; details: in vivo, 0.25 h
Rattus norvegicus [32] = assay: The Biodistribution of the antagonistic compound along with pretreated atropine (2.5 mg/kg) in male wistar rats after 15 minutes of injection in the intestine expressed as (body weight-corrected) uptake value; format: organism-based; details: in vivo, 0.25 h; how it was run: as §1
Rattus norvegicus [33] = assay: The Biodistribution of the antagonistic compound along with pretreated atropine (2.5 mg/kg) in male wistar rats after 15 minutes of injection in the kidney expressed as (body weight-corrected) uptake value; format: organism-based; details: in vivo, 0.25 h; how it was run: as §1
Rattus norvegicus [34] = assay: The Biodistribution of the antagonistic compound along with pretreated atropine (2.5 mg/kg) in male wistar rats after 15 minutes of injection in the liver expressed as (body weight-corrected) uptake value; format: organism-based; details: in vivo, 0.25 h; how it was run: as §1
Rattus norvegicus [35] = assay: The Biodistribution of the antagonistic compound along with pretreated atropine (2.5 mg/kg) in male wistar rats after 15 minutes of injection in the lung expressed as (body weight-corrected) uptake value; format: organism-based; details: in vivo, 0.25 h; how it was run: as §1
Rattus norvegicus [36] = assay: The Biodistribution of the antagonistic compound along with pretreated atropine (2.5 mg/kg) in male wistar rats after 15 minutes of injection in the muscle expressed as (body weight-corrected) uptake value; format: organism-based, Muscle tissue; details: in vivo, 0.25 h; how it was run: as §1
Rattus norvegicus [37] = species: Rattus norvegicus; assay: The Biodistribution of the antagonistic compound in male wistar rats, after 15 minutes of injection in the liver expressed as (body weight-corrected) uptake value; format: organism-based; details: in vivo, 0.25 h
Rattus norvegicus [38] = species: Rattus norvegicus; assay: The Biodistribution of the antagonistic compound in male wistar rats, after 15 minutes of injection in the spleen expressed as (body weight-corrected) uptake value; format: organism-based; details: in vivo, 0.25 h
Rattus norvegicus [39] = assay: The Biodistribution of the antagonistic compound along with pretreated atropine (2.5 mg/kg) in male wistar rats after 15 minutes of injection in the stomach expressed as (body weight-corrected) uptake value; format: organism-based; details: in vivo, 0.25 h; how it was run: as §1

C[N+]12CCC(CC1)[C@@H](OC(=O)C(O)(c1ccccc1)c1ccccc1)C2
pKi [1]: 9.37
pKi [2]: 9.89
pKi [3]: 9.19

C[N+]1(C)CCC(OC(=O)C(O)(c2ccccc2)C2CCCCC2)CC1.[I-] (racemic)
Uptake value (Rattus norvegicus [4]): 0.54
Uptake value (Rattus norvegicus [5]): 0.34
Uptake value (Rattus norvegicus [6]): 0.13
Uptake value (Rattus norvegicus [7]): Not Active
Uptake value (Rattus norvegicus [8]): 0.18
Uptake value (Rattus norvegicus [9]): 0.2
Uptake value (Rattus norvegicus [10]): 0.11
Uptake value (Rattus norvegicus [11]): 0.24
Uptake value (Rattus norvegicus [12]): Not Active
Uptake value (Rattus norvegicus [13]): Not Active
Uptake value (Rattus norvegicus [14]): 0.5
Uptake value (Rattus norvegicus [15]): 8.45
Uptake value (Rattus norvegicus [16]): 3.39
Uptake value (Rattus norvegicus [17]): 2.48
Uptake value (Rattus norvegicus [18]): 0.67
Uptake value (Rattus norvegicus [19]): 0.08
Uptake value (Rattus norvegicus [20]): 1.97
Uptake value (Rattus norvegicus [21]): 0.14
Uptake value (Rattus norvegicus [22]): 9.72
Uptake value (Rattus norvegicus [23]): Not Active
Uptake value (Rattus norvegicus [24]): Not Active
Uptake value (Rattus norvegicus [25]): 0.23
Uptake value (Rattus norvegicus [26]): 0.16
Uptake value (Rattus norvegicus [27]): 4.71
Uptake value (Rattus norvegicus [28]): Not Active
Uptake value (Rattus norvegicus [29]): 1.62
Uptake value (Rattus norvegicus [30]): 1.68
Uptake value (Rattus norvegicus [31]): 0.07
Uptake value (Rattus norvegicus [32]): 1.1
Uptake value (Rattus norvegicus [33]): 1.49
Uptake value (Rattus norvegicus [34]): 8.1
Uptake value (Rattus norvegicus [35]): 0.14
Uptake value (Rattus norvegicus [36]): 0.07
Uptake value (Rattus norvegicus [37]): 6.27
Uptake value (Rattus norvegicus [38]): 0.97
Uptake value (Rattus norvegicus [39]): 0.45
